Assays:
[1] = cited from earlier work
diabetic db/db mice = test: Chronic efficacy study; assay type: in vivo; conditions: for HbA1c value attenuated from baseline / body weight increase: 25 nmol/kg s.c. once daily for 4 weeks, n = 5; for reduction of AUC glucose 0–210 min, OGTT day 15: chronic study, 25 nmol/kg s.c. once daily, day 15, n = 5
[2] = test system: blood glucose of non-fasted db/db mice; test: Hypoglycemic duration assay; assay type: in vivo, C57BL/6 db/db mice; conditions: single s.c. dose 25 nmol/kg, 0 to 36 h, n = 5
How it was run: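 Non-fasted male C57BL/6 db/db mice with free food and water were randomised into groups (n = 5). Each got one s.c. dose of 25 nmol/kg test compound, or PBS as control. Tail-blood glucose was read by glucometer at 0, 0.5, 1, 2, 4, 6, 8, 10, 24 and 36 h. […] Data are mean ± SD, one-way ANOVA with Tukey test.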

[3] = phase 2b, oral, adults with obesity; cited from earlier work
[4] = phase III study (SURPASS-1), across all doses

Question: For “tirzepatide: imbalanced GLP-1R/GIPR co-agonist, fatty diacid conjugated to K”, which weight loss ([1]; in T2D treatment and in obesity independent of diabetes) is on record?
Answer: more than 20%

Question: What about the “incidence of gastrointestinal disorders” value [1, 4] of the same compound?
Answer: 28–41%

Question: And the study drug discontinuation [1, 4]?
Answer: 3–7%

Question: What does the source list for liraglutide?
Answer: HbA1c value attenuated from baseline (diabetic db/db mice): ~30%; body weight increase (diabetic db/db mice): ~7.4%; reduction of AUC glucose 0–210 min, OGTT day 15 (diabetic db/db mice): ~40%

Question: For exendin-4: GLP-1R mono-agonist, which “HbA1c value attenuated from baseline” value (diabetic db/db mice) is on record?
Answer: approximately 15%

Question: What about the body weight increase (diabetic db/db mice) of the same compound?
Answer: ~6.9%

Question: And the “reduction of AUC glucose 0–210 min, OGTT day 15” value (diabetic db/db mice)?
Answer: ~18%

Question: What about the “glucose AUC0–36h (in words)” value [2] of the same compound?
Answer: comparable to that of the PBS group

Question: Which discontinuation rate [3] does the source give for `N#Cc1ccc(COc2cccc(C3CCN(Cc4nc5ccc(C(=O)O)cc5n4C[C@@H]4CCO4)CC3)n2)c(F)c1` [Danuglipron] here?
Answer: greater than 50%

Question: And the rate of diarrhea [3]?
Answer: 25%

Question: What about the rate of nausea [3] of the same compound?
Answer: 73%

Question: What about the rate of vomiting [3] of the same compound?
Answer: 47%

— publication PMC10951637 (iScience, 2024)
